The source made the active and inactive calls.
Assays:
Paracentrotus lividus [1] = assay: Antimitotic activity against Paracentrotus lividus embryo assessed as cleavage alteration after 2.5 to 6 hrs post fertilization by sea urchin embryo assay; format: functional
Outline: (§1)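 Fertilized sea urchin eggs, cultured at room temperature in filtered seawater with paddle agitation (60 rpm), exposed 10-25 min post-fertilization (45-60 min before first cleavage) to 2-fold decreasing concentrations as a monolayer, up to 2000 embryos/mL. Stocks: 5 mM in 95% EtOH, or 5-20 mM in DMSO then 10-fold diluted in 95% EtOH. Cleavage scored microscopically 2.5-6 h post-fertilization. EC = threshold concentration causing cleavage alteration with death before hatching or full arrest.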

Paracentrotus lividus [2] = assay: Antimitotic activity against Paracentrotus lividus embryo assessed as cleavage arrest after 2.5 to 6 hrs post fertilization by sea urchin embryo assay; format: functional; outline: as §1
Paracentrotus lividus [3] = assay: Antimitotic activity against Paracentrotus lividus embryo assessed as embryo spinning after 0.5 to 20 hrs post dose by sea urchin embryo assay; format: functional
Outline: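 Free-swimming blastulae from the same culture treated just after hatching (9-12 h post-fertilization) in filtered seawater at room temperature. Final DMSO at most 0.05%, EtOH at most 1%. Tubulin destabilization scored microscopically as loss of forward movement, settling to the vessel bottom and rapid spinning about the animal-vegetal axis.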

Paracentrotus lividus [4] = assay: Antimitotic activity against Paracentrotus lividus embryo assessed as cleavage alteration up to 80 to 100 uM after 2.5 to 6 hrs post fertilization by sea urchin embryo assay; format: functional, organism-based
Outline: (§2)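 Fertilized sea urchin eggs, treated 10-25 min after fertilization (45-60 min before first cleavage), exposed to 2-fold decreasing concentrations; monolayer in filtered seawater at room temperature, up to 2000 embryos/mL. Compounds from EtOH or DMSO stocks diluted in 95% EtOH; final DMSO ≤0.05%, EtOH ≤1%. Cleavage scored microscopically 2.5-6 h post-fertilization; EC = threshold concentration causing cleavage alteration with death before hatching or full mitotic arrest.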

Paracentrotus lividus [5] = assay: Antimitotic activity against Paracentrotus lividus embryo assessed as cleavage alteration up to 5 uM after 2.5 to 6 hrs post fertilization by sea urchin embryo assay; format: functional, organism-based; outline: as §2

| Compound | EC (Paracentrotus lividus [1]) [µM] | EC (Paracentrotus lividus [2]) [µM] | EC (Paracentrotus lividus [3]) [µM] | Activity (Paracentrotus lividus [4]) | Activity (Paracentrotus lividus [5]) |
| --- | --- | --- | --- | --- | --- |
| COc1ccc(/C=C/c2ccc3c(c2)OCCO3)cc1O | 0.1 | 1 | 2 | – | – |
| COc1ccc(-c2nc(Cc3cc(OC)c4c(c3OC)OCO4)no2)cc1O | 4 | >4 | >5 | – | – |
| COc1ccc(-c2nc(-c3cc(OC)c4c(c3)OCO4)no2)cc1O | 4 | >4 | >4 | – | – |
| C=CCc1cc(OC)c2c(c1)OCO2 | – | – | – | inactive | – |
| COc1cc(-c2nnc(-c3cc(OC)c4c(c3)OCO4)o2)cc(OC)c1OC | 0.5 | 2 | >5 | – | – |
| C/C=C/c1cc(OC)c(OC)c(OC)c1OC | – | – | – | – | inactive |
| COc1ccc(-c2nnc(-c3ccc(OC)c(OC)c3)o2)cc1OC | 0.5 | 10 | 5 | – | – |
| COc1ccc(-c2nnc(-c3cc(OC)c4c(c3)OCO4)[nH]2)cc1O | 2 | >4 | >5 | – | – |
| COc1ccc(/C=C/c2cc3c(c(OC)c2OC)OCO3)cc1O | 0.1 | 4 | 5 | – | – |
| COc1ccc(/C=C\c2cc(OC)c(OC)c(OC)c2)cc1OP(=O)([O-])[O-].[Na+].[Na+] [FOSBRETABULIN DISODIUM] | 0.005 | 0.01 | 1 | – | – |
| COc1ccc(/C=C\c2cc(OC)c3c(c2)OCO3)cc1O [Combretastatin A-2] | 0.002 | 0.01 | 0.05 | – | – |
| COc1ccc(-c2nnc(-c3cc4c(c(OC)c3OC)OCO4)[nH]2)cc1O | 4 | >4 | >4 | – | – |
| COc1ccc(/C=C/c2cc(OC)c3c(c2)OCCO3)cc1O | 0.02 | 0.1 | 2 | – | – |
| C/C=C/c1cc(OC)c2c(c1OC)OCO2 [ISOAPIOL] | 2 | 8 | >10 | – | – |
| COc1ccc(/C=C/c2cc(OC)c3c(c2)OCO3)cc1O | 0.02 | 0.1 | 1 | – | – |
| COc1ccc(-c2nc(-c3cc4c(c(OC)c3OC)OCO4)no2)cc1O | >4 | >4 | >4 | – | – |
| C/C=C/c1cc2c(c(OC)c1OC)OCO2 [ISODILLAPIOL] | 20 | 80 | >100 | – | – |
| COc1cc(/C=C/c2cc(OC)c3c(c2OC)OCO3)ccc1O | >4 | >4 | >5 | – | – |
| C=CCc1cc(OC)c2c(c1OC)OCO2 | – | – | – | inactive | – |
| COc1ccc(/C=C\c2cc3c(cc2OC)OCCO3)cc1O | 0.02 | 0.2 | 1 | – | – |
| COc1ccc(-c2nnc(-c3cc(OC)c(OC)c(OC)c3)[nH]2)cc1O | 4 | >4 | >4 | – | – |

| Compound | EC (Paracentrotus lividus [1]) [µM] | EC (Paracentrotus lividus [2]) [µM] | EC (Paracentrotus lividus [3]) [µM] | Activity (Paracentrotus lividus [4]) | Activity (Paracentrotus lividus [5]) |
| --- | --- | --- | --- | --- | --- |
| COc1ccc(/C=C\c2cc3c(c(OC)c2OC)OCO3)cc1O | 0.01 | 0.2 | 0.5 | – | – |
| COc1ccc(/C=C\c2cc(OC)c(OC)c(OC)c2OC)cc1O | 0.02 | 0.1 | 1 | – | – |
| COc1cccc(-c2nnc(-c3ccc(OC)c(OC)c3)o2)c1 | 0.05 | 4 | 2 | – | – |
| COc1ccc(-c2nnc(-c3cc(OC)c4c(c3OC)OCO4)[nH]2)cc1O | >4 | >4 | >4 | – | – |
| COc1ccc(/C=C/c2cc3c(cc2OC)OCCO3)cc1O | 0.1 | 2 | >5 | – | – |
| C=CCc1cc2c(c(OC)c1OC)OCO2 | – | – | – | inactive | – |
| COc1ccc(/C=C\c2cc(OC)c3c(c2)OCCO3)cc1O | 0.002 | 0.01 | 0.05 | – | – |
| COc1ccc(/C=C(/C(=O)O)c2cc(OC)c(OC)c(OC)c2)cc1O | >11.2 | >11.2 | >11.2 | – | – |
| COc1ccc(-c2nc(-c3cc(OC)c4c(c3OC)OCO4)no2)cc1O | >4 | >4 | >4 | – | – |
| COc1cc(-c2noc(-c3ccc4c(c3)OCO4)n2)cc(OC)c1OC | >4 | >4 | >4 | – | – |
| COc1ccc(/C=C/c2cc(OC)c(OC)c(OC)c2OC)cc1O | 0.1 | 1 | 5 | – | – |
| COc1ccc(-c2nnc(-c3cccc(F)c3)o2)cc1OC | 1 | >4 | >5 | – | – |
| COc1ccc(/C=C/c2cc(OC)c3c(c2OC)OCO3)cc1O | 0.5 | 4 | 5 | – | – |
| COc1ccc(/C=C\c2ccc3c(c2)OCCO3)cc1O | 0.02 | 0.5 | 1 | – | – |
| COc1ccc(/C=C\c2cc(OC)c3c(c2OC)OCO3)cc1O | 0.02 | 0.1 | 1 | – | – |
| COc1ccc(-c2nnc(-c3cc(OC)c4c(c3)OCO4)o2)cc1O | 0.5 | 2 | >5 | – | – |
| COc1ccc(/C=C\c2cc(OC)c(OC)c(OC)c2)cc1O [COMBRETASTATIN A4] | 0.002 | 0.01 | 0.05 | – | – |
| COc1ccc(-c2nc(-c3c(Cl)c(OC)c4c(c3OC)OCO4)no2)cc1O | >4 | >4 | – | – | – |
| C/C=C/c1cc(OC)c2c(c1)OCO2 [ISOMYRISTICIN] | >5 | >5 | >5 | – | – |
| COc1ccc(-c2nnc(-c3cc(OC)c(OC)c(OC)c3)o2)cc1O | >4 | >4 | >4 | – | – |
